Legend:
HEK293 [1] = test: Induction of myc-tagged RUNX3 acetylation in human HEK293 cells assessed as acetylated RUNX3 level at 1 uM after 24 hrs by immunoprecipitation analysis relative to TSA; format: functional
Outline: (§1)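 HEK293 cells (DMEM, 10% FBS) transfected with myc-RUNX3 vector using Lipofectamine 2000. Next day treated at 1 µM for 24 h. Lysates (HEPES pH 7.5, NP-40 buffer) immunoprecipitated with anti-myc antibody and protein G beads at 4°C. Immunoprecipitates western-blotted with anti-acetylated lysine antibody; relative acetylated RUNX3 quantified.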

[2] = Metabolic stability in mouse liver microsomes assessed as compound remaining at 1 uM after 30 mins byLC-ESI/MS/MS analysis in presence of NADPH; format: ADME; conditions: read-out: Stability
Outline: (§2)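 Compound at 1 µM incubated in triplicate with pooled mouse liver microsomes (0.5 mg/ml final) in 0.1 M potassium phosphate, pH 7.4, at 37°C, with or without 1 mM NADPH. Reactions stopped at 0 and 30 min with ice-cold acetonitrile containing internal standard. After centrifugation, supernatant analyzed by LC-ESI/MS/MS; percent remaining from analyte/IS peak-area ratios. Buspirone served as positive control.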

NCI-H23 = test: Growth inhibition of human NCI-H23 cells after 5 days by sulforhodamine B assay; format: functional; conditions: NCI-H23, 120 h
[3] = Metabolic stability in mouse liver microsomes assessed as compound remaining at 1 uM after 30 mins by LC-ESI/MS/MS analysis in absence of NADPH; format: ADME; conditions: read-out: Stability; outline: as §2
[4] = Growth inhibition of human HCT15 cells after 5 days by sulforhodamine B assay; format: functional; conditions: HCT-15, 120 h
[5] = Growth inhibition of human NUGC3 cells after 5 days by sulforhodamine B assay; format: functional; conditions: NUGC-3, 120 h
Histone deacetylase = test: Inhibition of HDAC in human HeLa cell nuclear extract using Fluor de Lys as substrate incubated with compound for 30 mins by microtiter-plate reading flourimeter analysis; format: protein assay
ACHN = test: Growth inhibition of human ACHN cells after 5 days by sulforhodamine B assay; format: functional; conditions: 120 h
MDA-MB-231 = test: Growth inhibition of human MDA-MB-231 cells after 5 days by sulforhodamine B assay; format: functional; conditions: MDA-MB-231, 120 h
[6] = Growth inhibition of human PC3 cells after 5 days by sulforhodamine B assay; format: functional; conditions: PC-3, 120 h
HEK293 [7] = test: Induction of myc-tagged RUNX3 acetylation in human HEK293 cells assessed as RUNX3 level at 1 uM after 24 hrs by immunoprecipitation analysis relative to TSA; format: functional; outline: as §1
C2C12 = test: Induction of RUNX transcriptional activation in mouse C2C12-6xOSE2 cells at 1 uM after 24 hrs by luciferase reporter assay relative to FGF-2; format: functional
Outline: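 C2C12-6xOSE stable cells grown in DMEM with 10% FBS at 37°C, 5% CO2. Seeded at 1 × 10^4 cells/well; next day treated with compound or FGF-2 (1 µM each). After 24 h, luciferase measured with Bright-Glo. Activity expressed as percent of the FGF-2 positive-control response.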

Structure (SMILES) | remaining at 0.5 h, 1 µM [2] [%] | GI50 (NCI-H23) [nM] | remaining at 0.5 h, 1 µM [3] [%] | IC50 (Histone deacetylase) [nM] | GI50 (ACHN) [nM] | GI50 (MDA-MB-231) [nM] | fold change (FC) (HEK293 [1]) | GI50 [4] [nM] | GI50 [5] [nM] | GI50 [6] [nM] | fold change (FC) (HEK293 [7]) | Activity (C2C12) [%]
O=C(CCCCCCC(=O)Nc1ccccc1)NO [VORINOSTAT] | – | – | – | – | – | – | – | – | – | – | – | 80.2
O=C(/C=C/c1cccn(CCCc2cccnc2)c1=O)NO | – | 5210 | – | 570 | > 10000 | > 10000 | – | > 10000 | > 10000 | > 10000 | – | 30
COc1cccc(CCn2cccc(/C=C/C(=O)NO)c2=O)c1 | – | 5060 | – | 70 | 2930 | 6940 | – | > 10000 | 2910 | 5870 | – | 53.8
O=C(/C=C/c1cccn(CCc2cccc(Br)c2)c1=O)NO | – | 3300 | – | 160 | 2000 | 4900 | – | 7290 | 1990 | 3580 | – | 74
O=C(/C=C/c1cccn(Cc2cccc(Br)c2)c1=O)NO | – | 3040 | – | 380 | 3030 | 3070 | – | 2730 | 2780 | 4840 | – | 91.6
O=C(/C=C/c1cccn(CCc2ccncc2)c1=O)NO | – | > 10000 | – | > 10000 | > 10000 | > 10000 | – | > 10000 | > 10000 | > 10000 | – | 19.6
O=C(/C=C/c1cccn(Cc2ccccn2)c1=O)NO | – | > 10000 | – | 460 | 6440 | > 10000 | – | > 10000 | > 10000 | 10200 | – | 35.6
O=C(/C=C/c1cccn(Cc2ccncc2)c1=O)NO | – | 3010 | – | 420 | 9490 | 4920 | – | > 10000 | 9190 | 9170 | – | 69.1
CC(C)(C)c1ccc(Cn2cccc(/C=C/C(=O)NO)c2=O)cc1 | – | 2810 | – | 90 | 2800 | 2590 | – | 2400 | 1820 | 3040 | – | 46.4
O=C(/C=C/c1cccn(CCc2ccc(Br)cc2)c1=O)NO | – | 3040 | – | 360 | 2140 | 6390 | – | 8600 | 2830 | 4840 | – | 53.5
O=C1CC2(CCCC2)CC(=O)N1CCCCN1CCN(c2ncccn2)CC1 [BUSPIRONE] | 0.4 | – | 101 | – | – | – | – | – | – | – | – | –
CCc1ccccc1Cn1cccc(/C=C/C(=O)NO)c1=O | – | 4960 | – | 230 | 3240 | 6950 | – | 3930 | 5410 | 5020 | – | 52.3
O=C(/C=C/c1cccn(Cc2cccnc2)c1=O)NO | – | 6700 | – | 300 | 4160 | 10000 | – | 7510 | 5940 | 5330 | – | 32.3
O=C(/C=C/c1cccn(Cc2ccc(Br)cc2)c1=O)NO | – | 3000 | – | 100 | 1480 | 2490 | – | 4310 | 2110 | 1880 | – | 99.2
O=C(/C=C/c1cccn(CCCc2ccc(Br)cc2)c1=O)NO | – | 4880 | – | 210 | 4190 | 4380 | – | 7450 | 4020 | 3970 | – | 53.8
COc1ccc(Cn2cccc(/C=C/C(=O)NO)c2=O)cc1 | – | 5300 | – | 380 | 4730 | 6260 | – | 4520 | 3880 | 4700 | – | 84.6
O=C(/C=C/c1cccn(CCc2ccccn2)c1=O)NO | – | > 10000 | – | 3940 | > 10000 | > 10000 | – | > 10000 | > 10000 | > 10000 | – | 26.7
CCOc1ccccc1CCn1cccc(/C=C/C(=O)NO)c1=O | – | 4920 | – | 320 | 3590 | 3890 | – | 6060 | 3920 | 4920 | – | 30.9

More lines, in order of falling GI50 (NCI-H23), values ahead:

remaining at 0.5 h, 1 µM [2] [%] | GI50 (NCI-H23) [nM] | remaining at 0.5 h, 1 µM [3] [%] | IC50 (Histone deacetylase) [nM] | GI50 (ACHN) [nM] | GI50 (MDA-MB-231) [nM] | Structure (SMILES) | fold change (FC) (HEK293 [1]) | GI50 [4] [nM] | GI50 [5] [nM] | GI50 [6] [nM] | fold change (FC) (HEK293 [7]) | Activity (C2C12) [%]
61.5 | 2690 | 98.6 | 150 | 1260 | 3180 | COc1cccc(Cn2cccc(/C=C/C(=O)NO)c2=O)c1 | 17 | 2600 | 1690 | 1820 | 2 | 200
– | 2350 | – | 100 | 1540 | 3680 | CCc1ccc(Cn2cccc(/C=C/C(=O)NO)c2=O)cc1 | – | 1860 | 1670 | 2070 | – | 74.3
– | 2300 | – | 190 | 1530 | 1590 | O=C(/C=C/c1cccn(Cc2ccccc2Br)c1=O)NO | – | 2400 | 1660 | 2880 | – | 86
– | 2150 | – | 310 | 1710 | 2880 | CCc1ccc(CCCn2cccc(/C=C/C(=O)NO)c2=O)cc1 | – | 1060 | 1740 | 1850 | – | 14.3
24.2 | 1880 | – | 480 | 1920 | 2890 | O=C(/C=C/c1cccn(CCCc2ccccc2Br)c1=O)NO | – | 1580 | 1500 | 1860 | – | 162.8
– | 1810 | – | 120 | 940 | 1740 | CCOc1cccc(CCn2cccc(/C=C/C(=O)NO)c2=O)c1 | – | 920 | 1420 | 1340 | – | 76.9
– | 1780 | – | 380 | 1830 | 2230 | CC(C)(C)c1ccc(CCCn2cccc(/C=C/C(=O)NO)c2=O)cc1 | – | 1420 | 1310 | 1480 | – | 34.4
– | 1310 | – | 140 | 980 | 1360 | COc1ccc(CCCn2cccc(/C=C/C(=O)NO)c2=O)cc1 | – | 900 | 970 | 1780 | – | 97.6
20.7 | 1220 | 96.7 | 100 | 740 | 1850 | O=C(/C=C/c1cccn(CCCc2cccc(Br)c2)c1=O)NO | 0.4 | 1160 | 1200 | 1260 | 0.7 | 100.8
59.6 | 1050 | 105 | 70 | 2340 | 2050 | CCOc1ccc(CCn2cccc(/C=C/C(=O)NO)c2=O)cc1 | 0.2 | 1000 | 1280 | 140 | 0.8 | 119.5
28.3 | 910 | 103 | 110 | 700 | 840 | CC(C)(C)c1ccc(CCn2cccc(/C=C/C(=O)NO)c2=O)cc1 | 0.1 | 710 | 470 | 500 | 1.2 | 104.7
11.1 | 690 | 96.5 | 70 | 700 | 720 | CCc1ccc(CCn2cccc(/C=C/C(=O)NO)c2=O)cc1 | 0.2 | 690 | 740 | 530 | 0.4 | 106

— ChEMBL document CHEMBL3425447, “Discovery of Orally Available Runt-Related Transcription Factor 3 (RUNX3) Modulators for Anticancer Chemotherapy by Epigenetic Activation and Protein Stabilization” (J Med Chem, 2015)
